PRMT1 FP inh: inhibitors of human PRMT1. recombinant PRMT1, activity-based probe fluorescence polarization. inhibition, % at 2.79 µM. 1.3% of 370,000 active. Q99873;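 active = inhibition above about 21% made by adding two undisclosed values, limit read from the data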
SIAE inh: human SIAE inhibition, primary screen; SIAE FP-Rh probe binding, fluorescence polarization; 0.69% of 370,000 active; Q9HAT2; inhibition, % at 9.66 µM; AID 1053197;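 active = inhibition above a cutoff: mean of compounds within the control limits plus 3 SD of those, cut at about 17% in these data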;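 also: 0% = plate median of compound wells and 100% = probe without SIAE protein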
HTRA1 inhibitor: HTRA1 (human) protease inhibition; Q92743; recombinant HTRA1, FP-rhodamine activity-based probe, fluorescence polarization; inhibition, % at 5.96 µM; 0.5% of 340,000 active; AID 504803; in the data active = inhibition above about 36%;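 also: 0% = enzyme with DMSO and 100% = wells lacking enzyme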
mABHD4 FP: inhibits mouse alpha/beta hydrolase domain 4. inhibition, % at 8.92 µM. 0.54% of 370,000 active. purified mABHD4, FP-Rh probe fluorescence polarization. Q8VD66;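 active = inhibition exceeding the mean over every tested compound plus 3 SD, cut at about 30% in these data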;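 also: 0% = plate median of compound wells and 100% = S159A mutant with DMSO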
Target sequence (Q8VD66 whole entry, looked up, the tested form may be a part): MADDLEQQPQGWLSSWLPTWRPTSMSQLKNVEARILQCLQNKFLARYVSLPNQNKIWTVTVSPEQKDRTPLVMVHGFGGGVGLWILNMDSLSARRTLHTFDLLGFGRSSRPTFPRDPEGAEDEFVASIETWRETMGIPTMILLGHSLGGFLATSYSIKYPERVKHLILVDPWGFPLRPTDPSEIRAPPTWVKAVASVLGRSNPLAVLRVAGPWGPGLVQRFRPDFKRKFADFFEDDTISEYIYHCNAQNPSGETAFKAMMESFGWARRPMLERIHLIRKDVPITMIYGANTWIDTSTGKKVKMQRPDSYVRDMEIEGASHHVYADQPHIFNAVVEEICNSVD
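system = mouse ABHD4 enzyme, wild type | medium = HEPES pH 7.0, NaCl, Pluronic buffer | also added = FP-Rh probe | incubation = Enzyme–compound pre-incubation 45 min, then probe 60 min, both 25 °C | technique = fluorescence polarization, excitation 525 nm, emission 598 nm, BODIPY TMR filters | controls = S159A mutant high control, sample median low control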
TCR CD3 inh: inhibitors of human TCR-CD3 interaction | 0.37% of 360,000 active | inhibition, % at 9.4 µM | TAMRA-labeled TCR probe fluorescence, biochemical; in the data active = inhibition above about 19%;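 also: recombinant mutant TCR 2C K166C tagged with TAMRA read by polarization; 0% = receptor in buffer alone and 100% = receptor with positive control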
SIAE inh conf: confirmation of human SIAE inhibitors | 13% of 2,300 active | shares compounds with SIAE inh | SIAE FP-Rh activity-based probe, fluorescence polarization | inhibition, % at 9.66 µM;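 active = mean inhibition of the replicates above the hit cutoff set in the primary screen, cut at about 17% in these data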;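 also: 0% = SIAE with DMSO and probe and 100% = probe without SIAE; inhibitors lower polarization as more probe stays unbound to SIAE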
An asterisk follows results filed as active. Only some compounds are listed: those with a hit (about 2.6% of all), similar ones and a draw of the others.

O=C(CNC(=O)c1cccs1)c1ccc([N+](=O)[O-])cc1 was read as PRMT1 FP inh 5, SIAE inh 5, HTRA1 inhibitor -2, mABHD4 FP 1 and TCR CD3 inh -8.
Screening CC(C)[C@H](NC(=O)[C@@H]1CCCN1)C(=O)N1CCC2CCN(S(=O)(=O)c3ccccc3)CC21 (stereo not given in full) returned PRMT1 FP inh 2, SIAE inh 0 and mABHD4 FP 4.
`COC(=O)C[C@@H]1CC[C@H]2[C@H](COc3ccc(NC(=O)Nc4ccc(C#N)cc4)cc3C(=O)N2C)O1` gave PRMT1 FP inh -3, SIAE inh 2 and mABHD4 FP 1.
For O=C(c1ccc(Cl)cc1)N1CCC2CC1c1cc(-c3ccccc3)ccc12 (stereo not given) the results were PRMT1 FP inh 1, SIAE inh 21*, HTRA1 inhibitor -21, mABHD4 FP -10, TCR CD3 inh 3 and SIAE inh conf -6.
For O=C1/C(=C\c2ccccn2)SC(=S)N1Nc1ncc(C(F)(F)F)cc1Cl the results were HTRA1 inhibitor -3.
Screening COC(=O)[C@]12C[C@H](CC(=O)NCc3cccs3)C(=O)N(CCc3ccc(OC)c(OC)c3)C1=C[C@H](C1CCCC1)O[C@@H]2C returned PRMT1 FP inh 2, SIAE inh -5 and mABHD4 FP 0.
For CC(C)(C)NC(=O)Cn1nnc(-c2ccc(Cl)cc2)n1 the results were PRMT1 FP inh -3, SIAE inh -1, HTRA1 inhibitor -1, mABHD4 FP -10 and TCR CD3 inh -4.
`CCN(CC)CCCn1c2c(c(SCC(=O)Nc3ccccc3Cl)nc1=O)CCC2` gave PRMT1 FP inh -2, SIAE inh 18*, HTRA1 inhibitor -6, mABHD4 FP 3, TCR CD3 inh 3 and SIAE inh conf -1.
Cc1ccc(C(=O)NCC(c2ccco2)N2CCc3ccccc32)cc1 (stereo not given) was read as PRMT1 FP inh -5, SIAE inh 21*, HTRA1 inhibitor 1, mABHD4 FP 1, TCR CD3 inh 0 and SIAE inh conf 3.
CCC1OC(C(C)C)Cc2[nH][nH]c(=O)c21 (stereo not given) was read as PRMT1 FP inh -2, SIAE inh 17*, mABHD4 FP -2, TCR CD3 inh -8 and SIAE inh conf 3.
`COc1ccc(-c2[nH]c(-c3ccc(SC)cc3)nc2SCC(=O)Nc2nccs2)cc1` gave PRMT1 FP inh 6, SIAE inh 22*, HTRA1 inhibitor 3, mABHD4 FP 10, TCR CD3 inh 1 and SIAE inh conf 9.
`CCCNC(=O)C(Cc1ccc(F)cc1)NC(=O)c1ccc(C#N)cc1` (stereo not given) gave PRMT1 FP inh -3, SIAE inh 20*, HTRA1 inhibitor 0, mABHD4 FP 6, TCR CD3 inh 4 and SIAE inh conf -4.
For O=C(c1cc(Cl)cc(Cl)c1)N1CC[C@H]2[C@H](CCCN2Cc2cc(F)cc(F)c2)C1 the results were PRMT1 FP inh -4, SIAE inh 4 and mABHD4 FP -4.
Screening OCCN1CCN(CC(O)COc2ccc(C34CC5CC(CC(C5)C3)C4)cc2)CC1 (stereo not given) returned PRMT1 FP inh -1, SIAE inh 4, HTRA1 inhibitor 19, mABHD4 FP 23 and TCR CD3 inh 7.
Screening COc1ccc(-c2nc(SCC(=O)NC3CCCC3)c(-c3ccc(OC)cc3)[nH]2)cc1 returned PRMT1 FP inh 4, SIAE inh 18*, HTRA1 inhibitor 7, mABHD4 FP 9, TCR CD3 inh -2 and SIAE inh conf 6.
Screening COc1cc(CNc2ccc3[nH]c(=O)[nH]c3c2)cc(Br)c1OCc1ccccc1F returned PRMT1 FP inh 12, SIAE inh 21*, HTRA1 inhibitor -9, mABHD4 FP 12, TCR CD3 inh -1 and SIAE inh conf 13.
`COc1ccc(-n2c(COc3ccc(Cl)cc3)nnc2SCc2nc3ccccc3[nH]2)cc1` gave PRMT1 FP inh -5, SIAE inh 4 and mABHD4 FP -2.
CS(=O)(=O)N(Cc1ccc(C(=O)NCCSCc2ccco2)cc1)c1ccccc1 was read as PRMT1 FP inh 1, SIAE inh 18*, HTRA1 inhibitor -6, mABHD4 FP 1, TCR CD3 inh 9 and SIAE inh conf -3.
Screening COc1ccc(CCNC(=O)Nc2ccc3c(c2)[C@@]2(CC(=O)N(CC(C)C)C2c2ccccc2)C(=O)N3C)cc1OC (stereo not given in full) returned PRMT1 FP inh 6, SIAE inh 1 and mABHD4 FP 7.
Screening CCc1cccc2c(/C=N/NC(=O)c3cccc(S(=O)(=O)Nc4ccccc4Cl)c3)c[nH]c12 returned PRMT1 FP inh 2, SIAE inh 36*, HTRA1 inhibitor 11, mABHD4 FP 1, TCR CD3 inh -1 and SIAE inh conf -1.
CCOc1ccc(NC(=O)NCc2ccccn2)cc1 was read as PRMT1 FP inh -2, SIAE inh 20*, HTRA1 inhibitor 7, mABHD4 FP -2, TCR CD3 inh 5 and SIAE inh conf -5.
For CCC/C(=N/NC(=O)c1ccccc1Cl)c1ccccc1 the results were PRMT1 FP inh -7, SIAE inh 17*, HTRA1 inhibitor -2, mABHD4 FP 1, TCR CD3 inh 3 and SIAE inh conf 0.
O=C(NCCOc1ccccc1)C1Nc2ccc(OC(F)(F)F)cc2C2C=CCC12 (stereo not given) was read as PRMT1 FP inh 9, SIAE inh 6, HTRA1 inhibitor 13, mABHD4 FP 3 and TCR CD3 inh 4.
For Nc1ccc2nc(-c3ccc(-c4nc5ccc(N)cc5[nH]4)cc3)[nH]c2c1 the results were PRMT1 FP inh -1, SIAE inh 17*, mABHD4 FP -19, TCR CD3 inh -13 and SIAE inh conf 26*.
Screening O=C(N/N=C/c1cn(Cc2ccccc2)c2ccccc12)c1cc(O)cc(O)c1 returned PRMT1 FP inh 5, SIAE inh 20*, HTRA1 inhibitor 7, mABHD4 FP 7, TCR CD3 inh 12 and SIAE inh conf -7.
Screening CC1CCN(C(=O)c2ccccc2NS(=O)(=O)c2ccccc2)CC1 returned PRMT1 FP inh -1, SIAE inh -11, HTRA1 inhibitor -7, mABHD4 FP 5 and TCR CD3 inh 0.
Cc1sc2ncnc(Sc3ccccc3C(=O)Nc3ccc(C#N)cc3)c2c1C was read as PRMT1 FP inh 2, SIAE inh 1, HTRA1 inhibitor 10, mABHD4 FP 7 and TCR CD3 inh -3.
Screening COC(=O)C1=C(C)N(C)C(=NCc2ccccc2C(F)(F)F)NC1c1cccc(F)c1 (stereo not given) returned PRMT1 FP inh -2, SIAE inh -6, mABHD4 FP -4 and TCR CD3 inh 3.
`O=C(O)CSc1ncccn1` gave PRMT1 FP inh -1, SIAE inh -6, HTRA1 inhibitor 0, mABHD4 FP 5 and TCR CD3 inh -2.
Screening O=C(Nc1ccc(F)c(Cl)c1)Nc1csc2ccccc12 returned PRMT1 FP inh 5, SIAE inh 23*, HTRA1 inhibitor -13, mABHD4 FP -4, TCR CD3 inh 3 and SIAE inh conf -11.
